Calls of active or inactive are those of the source.
What was measured:
Assay type in all cases: functional, organism-based
[1] = system: Acinetobacter baumannii; assay: Antibacterial activity against Acinetobacter baumannii ATCC 17961 up to 128 ug/ml after 16 to 20 hrs by broth microdilution assay
Summary of the method: (§1)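 MIC testing across a concentration series whose top concentration was 128 μg/mL. The E. faecium strain is NCTC 7171 (ATCC 19734). The testing method follows an earlier report.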

[2] = system: Staphylococcus aureus; assay: Antibacterial activity against Staphylococcus aureus ATCC 29213 up to 128 ug/ml after 16 to 20 hrs by broth microdilution assay; summary of the method: as §1
[3] = system: Pseudomonas aeruginosa; assay: Antibacterial activity against Pseudomonas aeruginosa ATCC 27853 up to 128 ug/ml after 16 to 20 hrs by broth microdilution assay; summary of the method: as §1
[4] = system: Klebsiella pneumoniae; assay: Antibacterial activity against Klebsiella pneumoniae ATCC 700603 up to 128 ug/ml after 16 to 20 hrs by broth microdilution assay; summary of the method: as §1
[5] = system: Escherichia coli; assay: Antibacterial activity against Escherichia coli ATCC 25922 up to 128 ug/ml after 16 to 20 hrs by broth microdilution assay; summary of the method: as §1
[6] = system: Enterococcus faecium; assay: Antibacterial activity against Enterococcus faecium ATCC 19734 up to 128 ug/ml after 16 to 20 hrs by broth microdilution assay; summary of the method: as §1
[7] = system: Klebsiella aerogenes; assay: Antibacterial activity against Enterobacter aerogenes ATCC 35029 up to 128 ug/ml after 16 to 20 hrs by broth microdilution assay; summary of the method: as §1

Measured: Activity

Cc1cc(=O)n2c(CC(=O)c3ccccc3)nnc2[nH]1
inactive: [1] | [2] | [3] | [4] | [5] | [6] | [7]

Cc1cc(=O)n2nc(CC(=O)c3ccccc3)nc2[nH]1
inactive: [1] | [2] | [3] | [4] | [5] | [6] | [7]

Cc1cc(=O)[nH]c2nnc(CC(=O)c3ccccc3)n12
inactive: [1] | [2] | [3] | [4] | [5] | [6] | [7]

Cc1cc(=O)[nH]c2nc(CC(=O)c3ccccc3)nn12
inactive: [1] | [2] | [3] | [4] | [5] | [6] | [7]

Reference: ChEMBL document CHEMBL4477193, “The Natural Product Essramycin and Three of Its Isomers Are Devoid of Antibacterial Activity” (J Nat Prod, 2016)
